# Measured values reported in ChEMBL document CHEMBL4265871, “Novel alkylated azoles as potent antifungals” (Eur J Med Chem, 2017).
# How the values were obtained:
# Candida albicans [1] = assay: Antifungal activity against Candida albicans ATCC 64124 incubated for 48 hrs by modified CLSI M27-A3 protocol based method; type: functional; details: ATCC 64124, 48 h
# [2] = Selectivity index, ratio of EC50 for toxicity in human A549 cells to MIC100 for antifungal activity against Candida albicans ATCC 10231; type: cell-based; details: read-out: Selectivity Index
# Procedure, shortened: (§1)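 Selectivity index is the EC50 against the mammalian line (A549 or BEAS-2B) divided by the MIC against the given fungal strain.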
# in vitro = details: mouse, mouse erythrocytes
# Pichia kudriavzevii = assay: Antifungal activity against Candida krusei ATCC 6258 incubated for 48 hrs by modified CLSI M27-A3 protocol based method; type: functional; details: ATCC 6258, 48 h, read-out: MIC100
# Procedure, shortened: (§2)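 For C. albicans ATCC 10231, C. krusei ATCC 6258 and C. parapsilosis ATCC 22019, MIC-0 was read, meaning complete growth inhibition. For azole controls, MIC-2 (50% growth inhibition) was reported instead. Caspofungin and voriconazole were tested here; other controls came from earlier work.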
# [3] = Selectivity index, ratio of EC50 for toxicity in human BEAS2B cells to MIC50 for antifungal activity against Candida glabrata ATCC 2001; type: cell-based; details: BEAS-2B cells, read-out: Selectivity Index; procedure, shortened: as §1
# [4] = Selectivity index, ratio of […] for toxicity in human A549 cells to MIC50 for antifungal activity against Aspergillus flavus ATCC MYA-3631; type: cell-based; details: read-out: Selectivity Index
# [5] = Selectivity index, ratio of EC50 for toxicity in human BEAS2B cells to MIC50 for antifungal activity against ITC and FLC-resistant Candida albicans ATCC MYA-90819; type: cell-based; details: BEAS-2B cells, read-out: Selectivity Index
# Procedure, shortened: (§3)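 Ratio of the compound's EC50 against BEAS-2B cells to its MIC against the named C. albicans strain. […] For C. albicans strains other than ATCC 10231, trailing growth meant MIC-2 was taken, meaning 50% growth inhibition.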
# Candida parapsilosis = assay: Antifungal activity against Candida parapsilosis ATCC 22019 incubated for 48 hrs by modified CLSI M27-A3 protocol based method; type: functional; details: Lodderomyces parapsilosis, ATCC 22019, 48 h; read-out: MIC100; procedure, shortened: as §2
# [6] = Hemolytic activity in mouse erythrocytes assessed as hemolysis level at 31.3 ug/ml incubated for 1 hr at 37 degC; type: ADME, cell-based, Erythrocyte; details: read-out: Activity
# Procedure, shortened: (§4)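 Mouse erythrocytes incubated 1 h at 37 °C with test agents over 1.95 to 125 µg/mL. Percent lysis is read for each concentration.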
# [7] = Toxicity in human A549 cells assessed as reduction in cell viability incubated for 24 hrs by resazurin dye based assay
# Procedure, shortened: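 Toxicity tested in the nucleated lines A549 and BEAS-2B to give EC50 values. Selectivity index is EC50 against the mammalian line divided by the MIC against a given fungal strain.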
# [8] = Selectivity index, ratio of EC50 for toxicity in human BEAS2B cells to MIC50 for antifungal activity against Candida krusei ATCC 6258; details: BEAS-2B cells
# Candida albicans [9] = assay: Antifungal activity against Candida albicans ATCC 10231 incubated for 48 hrs by modified CLSI M27-A3 protocol based method; type: functional; details: ATCC 10231, 48 h, read-out: MIC100; procedure, shortened: as §2
# [10] = Selectivity index, ratio of EC50 for toxicity in human BEAS2B cells to MIC50 for antifungal activity against ITC and FLC-resistant Candida albicans ATCC MYA-1003; type: cell-based; details: BEAS-2B cells, read-out: Selectivity Index; procedure, shortened: as §1
# Candida albicans [11] = assay: Antifungal activity against ITC and FLC-resistant Candida albicans ATCC 1237 incubated for 48 hrs by modified CLSI M27-A3 protocol based method; type: functional; details: ATCC 1237, 48 h
# Procedure, shortened: (§5)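 Because these Candida strains show trailing growth, MIC-2 was read, meaning 50% growth inhibition. Caspofungin and voriconazole were tested here; other controls came from earlier work.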
# [12] = Hemolytic activity in mouse erythrocytes assessed as hemolysis level at 7.8 ug/ml incubated for 1 hr at 37 degC; type: ADME, cell-based, Erythrocyte; details: read-out: Activity; procedure, shortened: as §4
# [13] = Selectivity index, ratio of EC50 for toxicity in human BEAS2B cells to MIC50 for antifungal activity against ITC and FLC-resistant Candida albicans ATCC 1237; type: cell-based; details: BEAS-2B cells, read-out: Selectivity Index; procedure, shortened: as §1
# [14] = Selectivity index, ratio of […] for toxicity in human A549 cells to MIC50 for antifungal activity against Aspergillus nidulans ATCC 38163; type: cell-based; details: read-out: Selectivity Index
# [15] = Selectivity index, ratio of EC50 for toxicity in human A549 cells to MIC50 for antifungal activity against Candida krusei ATCC 6258
# [16] = Selectivity index, ratio of EC50 for toxicity in human A549 cells to MIC for antifungal activity against Candida parapsilosis ATCC 22019
# [17] = Selectivity index, ratio of EC50 for toxicity in human BEAS2B cells to MIC50 for antifungal activity against Candida albicans ATCC 64124; type: cell-based; details: BEAS-2B cells, read-out: Selectivity Index; procedure, shortened: as §1
# [18] = Selectivity index, ratio of EC50 for toxicity in human A549 cells to MIC50 for antifungal activity against Candida glabrata ATCC 2001; type: cell-based; details: read-out: Selectivity Index; procedure, shortened: as §1
# [19] = Selectivity index, ratio of […] for toxicity in human BEAS2B cells to MIC50 for antifungal activity against Aspergillus flavus ATCC MYA-3631; type: cell-based; details: BEAS-2B cells, read-out: Selectivity Index
# [20] = Selectivity index, ratio of EC50 for toxicity in human BEAS2B cells to MIC for antifungal activity against Candida parapsilosis ATCC 22019; details: BEAS-2B cells
# [21] = Selectivity index, ratio of EC50 for toxicity in human A549 cells to MIC50 for antifungal activity against ITC and FLC-resistant Candida albicans ATCC MYA-90819; type: cell-based; details: read-out: Selectivity Index; procedure, shortened: as §1
# [22] = Selectivity index, ratio of […] for toxicity in human BEAS2B cells to MIC50 for antifungal activity against Aspergillus terreus ATCC MYA-3633; type: cell-based; details: BEAS-2B cells, read-out: Selectivity Index
# [23] = Selectivity index, ratio of EC50 for toxicity in human BEAS2B cells to MIC50 for antifungal activity against ITC and FLC-susceptible Candida albicans ATCC MYA-2310; type: cell-based; details: BEAS-2B cells, read-out: Selectivity Index; procedure, shortened: as §3
# Candida albicans [24] = assay: Antifungal activity against ITC and FLC-susceptible Candida albicans ATCC MYA-2310 incubated for 48 hrs by modified CLSI M27-A3 protocol based method; type: functional; details: ATCC MYA-2310, 48 h
# [25] = Selectivity index, ratio of EC50 for toxicity in human A549 cells to MIC50 for antifungal activity against ITC and FLC-susceptible Candida albicans ATCC MYA-2310; type: cell-based; details: read-out: Selectivity Index; procedure, shortened: as §1
# [26] = Hemolytic activity in mouse erythrocytes assessed as hemolysis level at 1.95 ug/ml incubated for 1 hr at 37 degC; type: ADME, cell-based, Erythrocyte; details: read-out: Activity; procedure, shortened: as §4
# [27] = Hemolytic activity in mouse erythrocytes assessed as hemolysis level at 125 ug/ml incubated for 1 hr at 37 degC; type: ADME, cell-based, Erythrocyte; details: read-out: Activity; procedure, shortened: as §4
# Candida albicans [28] = assay: Antifungal activity against ITC and FLC-resistant Candida albicans ATCC MYA-1003 incubated for 48 hrs by modified CLSI M27-A3 protocol based method; type: functional; details: ATCC MYA-1003, 48 h; procedure, shortened: as §5
# [29] = Selectivity index, ratio of EC50 for toxicity in human BEAS2B cells to MIC100 for antifungal activity against Candida albicans ATCC 10231; type: cell-based; details: BEAS-2B cells, read-out: Selectivity Index; procedure, shortened: as §1
SMILES,MIC50 (Candida albicans [1]) [µM],selectivity ratio [2],"hemolysis at 1 h, 62.5 ug/ml (in vitro) [%]",MIC (Pichia kudriavzevii) [µM],selectivity ratio [3],selectivity ratio [4],selectivity ratio [5],MIC (Candida parapsilosis) [µM],"hemolysis at 1 h, 31.3 ug/ml [6] [%]",EC50 at 24 h [7] [µg/mL],selectivity ratio [8],MIC (Candida albicans [9]) [µM],selectivity ratio [10],MIC50 (Candida albicans [11]) [µM],"hemolysis at 1 h, 7.8 ug/ml [12] [%]",selectivity ratio [13],selectivity ratio [14],selectivity ratio [15],selectivity ratio [16],selectivity ratio [17],other results
CCCCCC(O)(Cn1cncn1)c1ccccc1Cl (stereo unspecified),> 106,4,0,3.3,32,1,65,0.41,0,> 31.3,32,26.5,4,3.3,0,32,32,32,261,1,"selectivity ratio [18]: 32; selectivity ratio [19]: 1; selectivity ratio [20]: 261; selectivity ratio [21]: 65; selectivity ratio [22]: 2; selectivity ratio [23]: 32; MIC50 (Candida albicans [24]): 3.3 µM; selectivity ratio [25]: 32; hemolysis at 1 h, 1.95 ug/ml [26]: 0%; hemolysis at 1 h, 125 ug/ml [27]: 81%; MIC50 (Candida albicans [28]): 26.5 µM; selectivity ratio [29]: 4"
CCCCCCCCC(O)(Cn1cncn1)c1ccc(F)cc1F (stereo unspecified),11.6,6,69,0.71,7,0.4,7,≤ 0.18,68.4,12,54,5.8,7,5.8,46.8,7,25,50,200,3,"selectivity ratio [18]: 6; selectivity ratio [19]: 0.4; selectivity ratio [20]: 217; selectivity ratio [21]: 6; selectivity ratio [22]: 2; selectivity ratio [23]: 7; MIC50 (Candida albicans [24]): 5.8 µM; selectivity ratio [25]: 6; hemolysis at 1 h, 1.95 ug/ml [26]: 0%; hemolysis at 1 h, 125 ug/ml [27]: 97.1%; MIC50 (Candida albicans [28]): 5.8 µM; selectivity ratio [29]: 7"
CCCCCCC(O)(Cn1cncn1)c1ccc(Cl)cc1 (stereo unspecified),102,19,83.9,6.3,1,1,8,> 102,9.5,38,16,6.3,16,12.7,0,8,10,19,1,1,"selectivity ratio [18]: 1; selectivity ratio [19]: 1; selectivity ratio [20]: 1; selectivity ratio [21]: 10; selectivity ratio [22]: 2; selectivity ratio [23]: 1; MIC50 (Candida albicans [24]): 102 µM; selectivity ratio [25]: 1; hemolysis at 1 h, 1.95 ug/ml [26]: 0%; hemolysis at 1 h, 125 ug/ml [27]: 102%; MIC50 (Candida albicans [28]): 6.3 µM; selectivity ratio [29]: 16"
